Reference: ChEMBL document CHEMBL3112482, “Nonclassical antifolates, part 5. Benzodiazepine analogs as a new class of DHFR inhibitors: synthesis, antitumor testing and molecular modeling study” (Eur J Med Chem, 2014)

Key:
Format in all cases: functional
[1] = test system: NCI-H460; assay: Growth inhibition of human NCI-H460 cells at 10 uM after 48 hrs; settings: NCI-H460, 48 h, read-out: GI
How it was run: (§1)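 Single-dose primary screen in the NCI 60 human tumour cell line panel, run at the NCI facility. The panel covers nine subpanels: leukaemia, non-small cell lung, colon, CNS, melanoma, ovarian, renal, prostate and breast. Read-out was percent growth of treated cells, shown as a mean graph and reported as percent growth inhibition.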

[2] = test system: HOP-62; assay: Growth inhibition of human HOP62 cells at 10 uM after 48 hrs; settings: HOP-62, 48 h, read-out: GI; how it was run: as §1
[3] = test system: U-251; assay: Growth inhibition of human U251 cells at 10 uM after 48 hrs; settings: U-251, 48 h, read-out: GI
How it was run: (§2)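 NCI 60-cell-line disease-oriented human tumor panel, single-dose primary screen at 10 µM. Data given as mean-graph percent growth of treated cells, reported as percent growth inhibition (GI %).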

[4] = test system: HCT-15; assay: Growth inhibition of human HCT15 cells at 10 uM after 48 hrs; settings: HCT-15, 48 h, read-out: GI; how it was run: as §1
[5] = test system: NCI-H226; assay: Growth inhibition of human NCI-H226 cells at 10 uM after 48 hrs; settings: NCI-H226, 48 h, read-out: GI; how it was run: as §1
[6] = test system: IGROV-1; assay: Growth inhibition of human IGROV1 cells at 10 uM after 48 hrs; settings: IGROV-1, 48 h, read-out: GI; how it was run: as §1
[7] = test system: A549; assay: Growth inhibition of human A549 cells at 10 uM after 48 hrs; settings: A549, 48 h, read-out: GI; how it was run: as §1
[8] = test system: UACC-62; assay: Growth inhibition of human UACC62 cells at 10 uM after 48 hrs; settings: UACC-62, 48 h, read-out: GI; how it was run: as §2
[9] = test system: 786-0; assay: Growth inhibition of human 786-0 cells at 10 uM after 48 hrs; settings: 786-0, 48 h, read-out: GI; how it was run: as §1
[10] = test system: ACHN; assay: Growth inhibition of human ACHN cells at 10 uM after 48 hrs; settings: read-out: GI; how it was run: as §1
[11] = test system: MDA-MB-468; assay: Growth inhibition of human MDA-MB-468 cells at 10 uM after 48 hrs; settings: MDA-MB-468, 48 h, read-out: GI; how it was run: as §1
[12] = test system: Malme-3M; assay: Growth inhibition of human MALME-3M cells at 10 uM after 48 hrs; settings: read-out: GI; how it was run: as §1
[13] = test system: SN12C; assay: Growth inhibition of human SN12C cells at 10 uM after 48 hrs; settings: read-out: GI; how it was run: as §2
[14] = Growth inhibition of human HOP92 cells at 10 uM after 48 hrs; settings: HOP-92, 48 h, read-out: GI; how it was run: as §1
[15] = test system: SK-MEL-5; assay: Growth inhibition of human SK-MEL-5 cells at 10 uM after 48 hrs; settings: SK-MEL-5, 48 h, read-out: GI; how it was run: as §2
[16] = test system: KM12; assay: Growth inhibition of human KM12 cells at 10 uM after 48 hrs; settings: KM12, 48 h, read-out: GI; how it was run: as §1
[17] = test system: BT-549; assay: Growth inhibition of human BT549 cells at 10 uM after 48 hrs; settings: BT-549, 48 h, read-out: GI; how it was run: as §1
[18] = test system: LOX IMVI; assay: Growth inhibition of human LOXIMVI cells at 10 uM after 48 hrs; settings: read-out: GI; how it was run: as §1
[19] = test system: HT-29; assay: Growth inhibition of human HT-29 cells at 10 uM after 48 hrs; settings: HT-29, 48 h, read-out: GI; how it was run: as §1
[20] = test system: SF-295; assay: Growth inhibition of human SF295 cells at 10 uM after 48 hrs; settings: SF-295, 48 h, read-out: GI; how it was run: as §2
[21] = test system: HCT-116; assay: Growth inhibition of human HCT116 cells at 10 uM after 48 hrs; settings: HCT-116, 48 h, read-out: GI; how it was run: as §1
[22] = Growth inhibition of human HCC2998 cells at 10 uM after 48 hrs; settings: HCC 2998, 48 h, read-out: GI; how it was run: as §1
[23] = test system: HL-60(TB); assay: Growth inhibition of human HL-60(TB) cells at 10 uM after 48 hrs; settings: HL-60, 48 h, read-out: GI
How it was run: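 NCI 60-cell-line human tumour panel covering nine subpanels (leukaemia, non-small cell lung, colon, CNS, melanoma, ovarian, renal, prostate, breast), run at the NCI facility. Primary screen tested a single dose of each compound. Read-out was percent growth of treated cells versus untreated cells, reported from the mean graph as percentage growth inhibition.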

[24] = test system: OVCAR-3; assay: Growth inhibition of human OVCAR3 cells at 10 uM after 48 hrs; settings: OVCAR-3, 48 h, read-out: GI; how it was run: as §1
[25] = test system: Cancer cell lines; assay: Ratio of 5-FU GI50 to compound GI50 for human prostate cancer cells
How it was run: (§3)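 Compounds passing the NCI single-dose primary screen were retested across the 60 human tumour cell lines (nine subpanels) over a 5-log dose range. GI50, TGI and LC50 were recorded for each cell line, with 5-fluorouracil run as the reference drug. Subpanel values for compound and 5-FU were then compared.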

[26] = test system: Melanoma cell; assay: Ratio of 5-FU LC50 to compound LC50 for human melanoma cells; how it was run: as §3
[27] = test system: Cancer cell lines; assay: Ratio of 5-FU TGI to compound TGI for human colon cancer cells
[28] = test system: Melanoma cell; assay: Ratio of 5-FU TGI to compound TGI for human melanoma cells
[29] = test system: Cancer cell lines; assay: Ratio of 5-FU GI50 to compound GI50 for human breast cancer cells; how it was run: as §3
[30] = test system: Cancer cell lines; assay: Ratio of 5-FU GI50 to compound GI50 for human ovarian cancer cells; how it was run: as §3
[31] = test system: Cancer cell lines; assay: Ratio of 5-FU LC50 to compound LC50 for human CNS cancer cells; how it was run: as §3
[32] = Cytotoxicity against human melanoma cells at 10 uM after 48 hrs; settings: Melanoma cell; how it was run: as §1
[33] = Cytotoxicity against human leukemia cells at 10 uM after 48 hrs; settings: Leukemia cell
[34] = test system: Leukemia cell; assay: Ratio of 5-FU LC50 to compound LC50 for human leukemia cells; how it was run: as §3
[35] = test system: Cancer cell lines; assay: Ratio of 5-FU LC50 to compound LC50 for human renal cancer cells; how it was run: as §3
[36] = test system: Cancer cell lines; assay: Ratio of 5-FU TGI to compound TGI for human renal cancer cells
[37] = Cytotoxicity against human non-small cell lung cancer cells at 10 uM after 48 hrs; settings: Cancer cell lines; how it was run: as §1
[38] = test system: Cancer cell lines; assay: Ratio of 5-FU GI50 to compound GI50 for human colon cancer cells; how it was run: as §3
[39] = test system: Leukemia cell; assay: Ratio of 5-FU GI50 to compound GI50 for human leukemia cells; how it was run: as §3
[40] = test system: Cancer cell lines; assay: Ratio of 5-FU LC50 to compound LC50 for human colon cancer cells; how it was run: as §3
[41] = test system: Cancer cell lines; assay: Ratio of 5-FU LC50 to compound LC50 for human non-small cell lung cancer cells; how it was run: as §3
[42] = test system: Cancer cell lines; assay: Ratio of 5-FU LC50 to compound LC50 for human prostate cancer cells; how it was run: as §3
[43] = test system: Cancer cell lines; assay: Ratio of 5-FU LC50 to compound LC50 for human breast cancer cells; how it was run: as §3
[44] = test system: Melanoma cell; assay: Ratio of 5-FU GI50 to compound GI50 for human melanoma cells; how it was run: as §3
[45] = test system: Cancer cell lines; assay: Ratio of 5-FU TGI to compound TGI for human non-small cell lung cancer cells
[46] = read-out: LC50 (the source's name)

Cc1nc2c(c(-c3ccc(Br)cc3)n1)CCC/C2=C\c1ccc(Br)cc1
inhibition of growth at 10 µM [1]: < 30%
inhibition of growth at 10 µM [2]: < 30%
inhibition of growth at 10 µM [3]: < 30%
inhibition of growth at 10 µM [4]: < 30%
inhibition of growth at 10 µM [5]: < 30%
inhibition of growth at 10 µM [6]: < 30%
inhibition of growth at 10 µM [7]: < 30%
inhibition of growth at 10 µM [8]: < 30%
inhibition of growth at 10 µM [9]: < 30%
inhibition of growth at 10 µM [10]: < 30%
inhibition of growth at 10 µM [11]: < 30%
inhibition of growth at 10 µM [12]: < 30%
inhibition of growth at 10 µM [13]: < 30%
inhibition of growth at 10 µM [14]: < 30%
inhibition of growth at 10 µM [15]: < 30%
inhibition of growth at 10 µM [16]: < 30%
inhibition of growth at 10 µM [17]: < 30%
inhibition of growth at 10 µM [18]: < 30%
inhibition of growth at 10 µM [19]: < 30%
inhibition of growth at 10 µM [20]: < 30%
inhibition of growth at 10 µM [21]: 55.8%
inhibition of growth at 10 µM [22]: < 30%
inhibition of growth at 10 µM [23]: < 30%
inhibition of growth at 10 µM [24]: < 30%

COc1ccc(/C=C2\CCCC3=C(c4ccc(OC)cc4)Nc4ccccc4N=C32)cc1
inhibition of growth at 10 µM [1]: < 30%
inhibition of growth at 10 µM [2]: < 30%
inhibition of growth at 10 µM [3]: < 30%
inhibition of growth at 10 µM [4]: < 30%
inhibition of growth at 10 µM [5]: < 30%
inhibition of growth at 10 µM [6]: < 30%
inhibition of growth at 10 µM [7]: < 30%
inhibition of growth at 10 µM [8]: 32%
inhibition of growth at 10 µM [9]: < 30%
inhibition of growth at 10 µM [10]: < 30%
inhibition of growth at 10 µM [11]: 56.4%
inhibition of growth at 10 µM [12]: < 30%
inhibition of growth at 10 µM [13]: < 30%
inhibition of growth at 10 µM [14]: < 30%
inhibition of growth at 10 µM [15]: < 30%
inhibition of growth at 10 µM [16]: 72.5%
inhibition of growth at 10 µM [17]: < 30%
inhibition of growth at 10 µM [18]: 42.6%
inhibition of growth at 10 µM [19]: < 30%
inhibition of growth at 10 µM [20]: < 30%
inhibition of growth at 10 µM [21]: 61.9%
inhibition of growth at 10 µM [22]: < 30%
inhibition of growth at 10 µM [23]: < 30%
inhibition of growth at 10 µM [24]: < 30%

COc1cc(/C=C2\CCCc3c2nc(N)nc3-c2cc(OC)c(OC)c(OC)c2)cc(OC)c1OC
inhibition of growth at 10 µM [2]: 82.2%
RatioGI50 [25]: 15
RatioLC50 [26]: 15
Ratio [27]: 15
Ratio [28]: 15
RatioGI50 [29]: 15
RatioGI50 [30]: 15
RatioLC50 [31]: 15
GI50 [32]: 1.3 µM
TGI [32]: 20 µM
CC50 [32, 46]: > 100 µM
GI50 [33]: 1.3 µM
LC50 [33]: > 100 µM
TGI [33]: 36.5 µM
RatioLC50 [34]: 15
RatioLC50 [35]: 15
Ratio [36]: 15
GI50 [37]: 1.7 µM
TGI [37]: 42.5 µM
CC50 [37, 46]: > 100 µM
RatioGI50 [38]: 15
RatioGI50 [39]: 15
RatioLC50 [40]: 15
RatioLC50 [41]: 15
RatioLC50 [42]: 15
RatioLC50 [43]: 15
RatioGI50 [44]: 15
Ratio [45]: 15
